The list is not random: actives were taken first. Their share in the collection is about 6.4%.
NR3A LBD binder – modulators (binders) of human NR3A ligand-binding domain. 340,000 tested, 2.5% active. NR3A LBD differential scanning fluorimetry, Tm shift; 0% = protein alone, 100% = glycine-bound protein. Tm shift relative to glycine control, % at 25 µM. AID 1259313;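 active means melting temperature shift of at least 10% of the positive control shift, at one fixed dose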
MPTP block – permeability transition pore inhibition. isolated mouse mitochondria, Ca2+ swelling absorbance, 30 min. inhibition, % at 10 µM. 360,000 tested, 1.4% active. AID 602449;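 active means inhibition of 50% or more, scaled per plate between neutral and stimulator controls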;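 further: 0% = DMSO wells given calcium and 100% = 1 mM EGTA wells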
CHOP inh – inhibitors of CHOP induction in ER stress response. CHO-K1 CHOP-promoter luciferase, tunicamycin-induced, 15-18 h. inhibition, % at 10 µM. 220,000 tested, 3.8% active. AID 2732;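 active means compounds that reduced the stress-induced luciferase reporter signal by more than about 70% of percent inhibition, limit read from the data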;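 further: 0% = tunicamycin plus vehicle and 100% = wells without tunicamycin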
WT yeast gro inh – growth inhibition of WT yeast, mitochondrial fusion screen; inhibition, % at 10 µM; mitochondrial fusion phenotypic screen, WT strain; 190,000 tested, 2.1% active; in the data active means inhibition above about 58%; tested in S. cerevisiae
TbMetRS inhib – blocks T. brucei methionyl-tRNA synthetase activity; purified T. brucei MetRS, ATP depletion, Kinase-Glo luminescence; inhibition, % at 11.9 µM; 360,000 tested, 0.4% active; AID 624268;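 active means inhibition above a per-plate cutoff of the control wells' mean inhibition plus 3 SD, cut at about 5.5% in these data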;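 further: 0% = DMSO wells median and 100% = median of wells with control inhibitor compound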
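Material: parasite MetRS enzyme / Replication: singlicate, one well per compound / Signal: luminescence of leftover ATP / Schedule: 2 h aminoacylation at 25 °C after 15 min preincubation / Medium: HEPES-MgCl2-KCl buffer plus DTT, spermine, BSA, pyrophosphatase / Doses: 11.9 µM single point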
EBV gp42 block – inhibitors of Epstein-Barr virus glycoprotein 42. inhibition, % (tested at 21.74 µM). 220,000 tested, 0.42% active. Fluorescence polarization binding assay, mP read-out. Q1HVG2. AID 1085; in the data active means inhibition above about 50%
Target sequence (Q1HVG2 whole entry, looked up): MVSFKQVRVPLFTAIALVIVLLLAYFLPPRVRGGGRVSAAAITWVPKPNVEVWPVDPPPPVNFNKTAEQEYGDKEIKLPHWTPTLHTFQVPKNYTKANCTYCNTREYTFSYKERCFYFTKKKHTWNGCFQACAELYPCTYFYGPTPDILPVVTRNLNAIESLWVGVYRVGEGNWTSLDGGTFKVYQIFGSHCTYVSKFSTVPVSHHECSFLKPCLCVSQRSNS
CHOP inh conf – confirmation of CHOP induction inhibitors | 2,100 tested, 45% active | shares compounds with CHOP inh | inhibition, % at 10 µM | CHO-CHOP promoter luciferase reporter, tunicamycin-induced, luminescence;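 active means mean of three repeat readings of reporter signal inhibition above a set limit, cut at about 70% in these data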;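 further: 0% = tunicamycin plus vehicle and 100% = wells lacking tunicamycin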
MPTP counter – membrane potential counter-screen of mitochondrial pore inhibitors. isolated mitochondria, Rhodamine 123 fluorescence. AID 624504. 5,000 tested, 78% active. inhibition, % at 10 µM. shares compounds with MPTP block; in the data active means inhibition above about 22%;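 further: 0% = DMSO vehicle and 100% = positive control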
MPTP swell DR – dose response confirmation of mitochondrial permeability transition pore inhibitors; shares compounds with MPTP block; isolated mitochondria swelling, absorbance; IC50, µM; 780 tested, 58% active; in the data active means IC50 below about 20 µM
MPTP counter DR – active in counter-screen for permeability transition pore inhibitors; isolated mitochondria counterscreen, fluorescence read-out; IC50, µM; 780 tested, 49% active; shares compounds with MPTP block; in the data active means IC50 below about 80 µM
Numbers without * were called inactive; . = no result given; ! = repeats disagree.

SMILES | NR3A LBD binder | MPTP block | CHOP inh | WT yeast gro inh | TbMetRS inhib | EBV gp42 block | CHOP inh conf | others
Cc1cc(/C=C2\C(=O)NC(=O)N(Cc3ccccc3Cl)C2=O)c(C)n1-c1ccc(C(=O)O)cc1 | 3 | 0 | 1 | 8 | -1 | -5 | .
O=C(O)Cn1cc(/C=C2\C(=O)NC(=O)N(c3ccc(Cl)cc3)C2=O)c2ccccc21 | 8 | 0 | . | . | 0 | . | .
Cc1ccc(C2(O)CN3CCC2CC3)cc1 (centres undefined) | 1 | 0 | . | . | -1 | . | .
CC(C)CNC(=O)c1c(N)n(Cc2ccco2)c2nc3ccccc3nc12 | -9 | 1 | 14 | 31 | 1 | 12 | .
O=C1NC(=O)C(=Cc2cn(CCOc3ccc4c(c3)OCO4)c3ccccc23)C(=O)N1 | 2 | 2 | 99* | -4 | 0 | 17 | -13
C=CCC1(Cc2ccsc2)C(=O)NC(=O)NC1=O | 0 | -1 | . | . | 0 | . | .
O=c1[nH]c(O)c(/C=C2/C=CC(c3cc(Cl)ccc3Cl)=N2)c(=O)[nH]1 | -3 | 1 | 103* | . | 1 | 27 | 46
CCOC(=O)c1c(C)n(Cc2ccco2)c2c1cc(O)c1ccccc12 | -6 | 8 | 101* | 16 | 0 | -10 | -49
C[C@]12C=CC(=O)C=C1CC[C@@H]1[C@@H]2CC[C@]2(C)C(=O)CC[C@@H]12 | -2 | -1 | . | . | -2 | . | .
CCn1c(O)c(C=Nc2ccc(S(N)(=O)=O)cc2)c(=O)n(CC)c1=S | -5 | 3 | 25 | 7 | 0 | -6 | .
COc1ccc(C(c2nnnn2C2CCCC2)N2CCC3(CC2)C(=O)NCN3c2ccccc2)cc1 (centres undefined) | . | 1 | . | . | -1 | . | .
CC(C)NCC(O)c1ccc(C2CCCC2)cc1 (centres undefined) | -9 | 96* | 28 | -18 | 0 | -3 | . | MPTP counter=-8;MPTP swell DR=16*;MPTP counter DR=>80
O=c1[nH]c2ccccc2n1C1CCN(CCCC(c2ccc(F)cc2)c2ccc(F)cc2)CC1 | -6 | 88* | 0 | 70* | -1 | -2 | 117* | MPTP counter=-8
CCC(C)N1CCN(C(=O)COc2ccc3ccccc3c2)CC1 (centres undefined) | 0 | -1 | . | . | 0 | . | .
C/C(CC(c1ccccc1)c1c(O)c2ccccc2oc1=O)=N\Nc1ccc([N+](=O)[O-])cc1[N+](=O)[O-] (centres undefined) | 8 | 90* | 11 | . | 0 | -7 | . | MPTP counter=77*
Cc1sc2c(c1C)C(c1cccs1)=NCC(=O)N2CC(=O)NCc1cccs1 | -3 | -1 | 25 | 2 | 0 | -15 | .
CNC(=S)N(C)CCc1cc2c(c(OC)c1C=C1C(=O)NC(=O)NC1=O)OCO2 | 9 | 2 | 7 | . | -1 | -11 | .
CCCCCn1c(NC(=O)c2ccco2)c(C(=O)OCC)c2nc3ccccc3nc21 | -2 | 3 | -70 | 1 | 2 | -3 | .
CN1C2CCC1CC(OC(c1ccccc1)c1ccc(Cl)cc1)C2 (centres undefined) | . | . | 8 | . | . | . | .
CNc1ccc2oc(C[C@H]3O[C@@]4(CC[C@H]3C)O[C@H]([C@H](C)C(=O)c3ccc[nH]3)[C@H](C)C[C@H]4C)nc2c1C(=O)O | 0 | 96* | 106*! | . | 0 | -9 | 129* | MPTP counter=-23
CCOC(=O)C1(c2ccccc2)CCN(CCC(=O)Nc2cccc(Br)c2)CC1 | -5 | 77* | . | . | 0 | . | . | MPTP counter=11
O=C(NCc1cccnc1)Nc1ccc([N+](=O)[O-])cc1 | -5 | 66* | . | . | 0 | . | . | MPTP counter=96*
C=C1C(=O)O[C@H]2C[C@@H](C)[C@@H]3C=CC(=O)[C@@]3(C)C[C@H]12 | -6 | . | 105* | . | . | -1 | 90*
CCN(CC)C(=O)Cn1cc(/C=C2\C(=O)NC(=O)N(c3ccccc3F)C2=O)c2ccccc21 | 0 | 1 | . | . | -1 | . | .
COc1cc(CCN)ccc1O | -1 | -1 | -6 | . | 0 | . | .
Oc1c(Br)c(Br)c(Br)c(Br)c1Br | 32* | 67* | . | . | -1 | . | . | MPTP counter=87*

High-throughput results as filed in PubChem.
